Laboratory results: ChEMBL document CHEMBL5724801, “EUbOPEN Chemogenomics Library - Multiplex” (2024)
Where “and” joins values, the source holds several entries; their conditions need not be identical. Equal entries are not always repeated.

Test system: U2OS
Assay: Multiplex assay against U2OS
Format: toxicity, cell-based
Settings: human
How it was run: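 On a CQ1 microscope at 37°C and 5% CO2, live cells were imaged after compound addition. They had been stained at seeding with Hoechst33342, BioTracker Green Microtubule Cytoskeleton Dye, MitoTracker Red and Annexin V Alexa Fluor 680. CellPathfinder machine-learning gating assigned cells to Hoechst high-intensity objects or normal cells, normal cells to healthy, pyknosed or fragmented nuclei, and pyknosed cells to mitotic or apoptotic. Tubulin, mitochondrial-mass and membrane-permeability phenotypes are per cents of healthy-nucleus cells.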

[1] = 12 h, 1 µM, compound concentration 1 uM
[2] = 12 h, 10 µM, compound concentration 10 uM
[3] = 24 h, 1 µM, compound concentration 1 uM
[4] = 24 h, 10 µM, compound concentration 10 uM
[5] = 48 h, 1 µM, compound concentration 1 uM
[6] = 48 h, 10 µM, compound concentration 10 uM

For CCOC(=O)c1cnn(-c2ccc(NC(=O)C(Cl)=C(Cl)Cl)cc2)c1C(F)(F)F, the “Population Apoptotic (%)” value [1] was 35.29% and 57.89%, the “Population Fragmented Nuclei (%)” value [1] was 2.52% and 2.35% and the “Population Healthy Nuclei (%)” value [1] was 88.92% and 86.47%. The “Population Hoechst High Intensity Objects (%)” value [1] was 0%, the “Population Membrane Permeable-Phenotype (%)” value [1] was 0.57% and 2.72% and the “Population Mitochondria Different-Phenotype (%)” value [1] was 0.85% and 4.76%. For the same compound, the “Population Mitotic Cells (%)” value [1] was 64.71% and 42.11%, the “Population Normal (%)” value [1] was 100% and the “Population Pyknosed Nuclei (%)” value [1] was 8.56% and 11.18%. The “Population Tubulin-Different-Phenotype (%)” value [1] was 0.57% and 0%, the “Total Cell Count” value [1] was 397 and 170 and the “Population Apoptotic (%)” value [2] was 21.96% and 33.6%. The “Population Fragmented Nuclei (%)” value [2] was 2.71% and 4.35%, the “Population Healthy Nuclei (%)” value [2] was 8.13% and 5.07% and the “Population Hoechst High Intensity Objects (%)” value [2] was 0%. For the same compound, the “Population Membrane Permeable-Phenotype (%)” value [2] was 11.11% and 28.57%, the “Population Mitotic Cells (%)” value [2] was 78.04% and 66.4% and the “Population Normal (%)” value [2] was 100%. The “Population Pyknosed Nuclei (%)” value [2] was 89.16% and 90.58%, the “Population Tubulin-Different-Phenotype (%)” value [2] was 25.93% and 14.29% and the “Total Cell Count” value [2] was 332 and 138. The “Population Apoptotic (%)” value [3] was 36.07% and 39.02%, the “Population Fragmented Nuclei (%)” value [3] was 1.33% and 1.84% and the “Population Healthy Nuclei (%)” value [3] was 87.12% and 79.26%. The “Population Hoechst High Intensity Objects (%)” value [3] was 0%, the “Population Membrane Permeable-Phenotype (%)” value [3] was 0.43% and 0.58% and the “Population Mitochondria Different-Phenotype (%)” value [3] was 0.43% and 4.07%. For the same compound, the “Population Mitotic Cells (%)” value [3] was 63.93% and 60.98%, the “Population Normal (%)” value [3] was 100% and the “Population Pyknosed Nuclei (%)” value [3] was 11.55% and 18.89%. For the same compound, the “Population Tubulin-Different-Phenotype (%)” value [3] was 0.22% and 0%, the “Total Cell Count” value [3] was 528 and 217 and the “Population Apoptotic (%)” value [4] was 65.22% and 84.92%. For the same compound, the “Population Fragmented Nuclei (%)” value [4] was 3.27% and 2.76%, the “Population Healthy Nuclei (%)” value [4] was 7.74% and 10.34% and the “Population Hoechst High Intensity Objects (%)” value [4] was 0%. The “Population Membrane Permeable-Phenotype (%)” value [4] was 30.77% and 46.67%, the “Population Mitochondria Different-Phenotype (%)” value [4] was 0% and 13.33% and the “Population Mitotic Cells (%)” value [4] was 34.78% and 15.08%. The “Population Normal (%)” value [4] was 100%, the “Population Pyknosed Nuclei (%)” value [4] was 88.99% and 86.9% and the “Population Tubulin-Different-Phenotype (%)” value [4] was 57.69% and 60%. The “Total Cell Count” value [4] was 336 and 145, the “Population Apoptotic (%)” value [5] was 48.86% and 64.44% and the “Population Fragmented Nuclei (%)” value [5] was 5.03% and 2.12%. For the same compound, the “Population Healthy Nuclei (%)” value [5] was 85.95% and 84.24%, the “Population Hoechst High Intensity Objects (%)” value [5] was 0% and the “Population Membrane Permeable-Phenotype (%)” value [5] was 1.31% and 2.52%. The “Population Mitochondria Different-Phenotype (%)” value [5] was 0.12% and 2.16%, the “Population Mitotic Cells (%)” value [5] was 51.14% and 35.56% and the “Population Normal (%)” value [5] was 100%. For the same compound, the “Population Pyknosed Nuclei (%)” value [5] was 9.03% and 13.64%, the “Population Tubulin-Different-Phenotype (%)” value [5] was 1.07% and 1.44% and the “Total Cell Count” value [5] was 975 and 330. The “Population Apoptotic (%)” value [6] was 86.63% and 98.18%, the “Population Fragmented Nuclei (%)” value [6] was 2.51% and 10.64% and the “Population Healthy Nuclei (%)” value [6] was 38.87% and 50.35%. The “Population Hoechst High Intensity Objects (%)” value [6] was 0%, the “Population Membrane Permeable-Phenotype (%)” value [6] was 8.06% and 23.94% and the “Population Mitochondria Different-Phenotype (%)” value [6] was 11.29% and 15.49%. For the same compound, the “Population Normal (%)” value [6] was 100%, the “Population Pyknosed Nuclei (%)” value [6] was 58.62% and 39.01% and the “Population Tubulin-Different-Phenotype (%)” value [6] was 66.94% and 47.89%. The “Total Cell Count” value [6] was 319 and 141.
